The nature of data set [1]: Induction of apoptosis in human HT-29 cells assessed as viable cells at 20 uM after 24 hrs by Annexin V-FITC/propidium iodide staining based flow cytometric analysis (reference value: 80.8%). The format is cell-based. Particulars: read-out: Activity.
In data set [2] the target is Vascular endothelial growth factor receptor 2 (Homo sapiens) (UniProt P35968). In words: Inhibition of VEGFR2 in VEGF-stimulated HUVEC assessed as downregulation of AKT phosphorylation at Ser473 residue at 1 to 10 uM pre-incubated for 2 hrs followed by VEGF stimulation and measured after 15 mins by Western blot analysis. In kind it is cell-based. The method, boiled down: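 HUVECs serum-starved overnight, pretreated 2 h with 1, 2.5, 5 or 10 μM compound, then stimulated 15 min with 50 ng/mL VEGF165. Lysed in Tris/EDTA/Triton/deoxycholate/SDS buffer with phosphatase and protease inhibitors. Protein equalized by Bradford, about 20 μg resolved on gradient SDS-PAGE. Blots probed for phospho and total VEGFR2 (Tyr1175), ERK1/2 (Thr202/Tyr204) and AKT (Ser473) against actin, with HRP/ECL detection.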
Chain of Vascular endothelial growth factor receptor 2 (Homo sapiens) (P35968 whole entry): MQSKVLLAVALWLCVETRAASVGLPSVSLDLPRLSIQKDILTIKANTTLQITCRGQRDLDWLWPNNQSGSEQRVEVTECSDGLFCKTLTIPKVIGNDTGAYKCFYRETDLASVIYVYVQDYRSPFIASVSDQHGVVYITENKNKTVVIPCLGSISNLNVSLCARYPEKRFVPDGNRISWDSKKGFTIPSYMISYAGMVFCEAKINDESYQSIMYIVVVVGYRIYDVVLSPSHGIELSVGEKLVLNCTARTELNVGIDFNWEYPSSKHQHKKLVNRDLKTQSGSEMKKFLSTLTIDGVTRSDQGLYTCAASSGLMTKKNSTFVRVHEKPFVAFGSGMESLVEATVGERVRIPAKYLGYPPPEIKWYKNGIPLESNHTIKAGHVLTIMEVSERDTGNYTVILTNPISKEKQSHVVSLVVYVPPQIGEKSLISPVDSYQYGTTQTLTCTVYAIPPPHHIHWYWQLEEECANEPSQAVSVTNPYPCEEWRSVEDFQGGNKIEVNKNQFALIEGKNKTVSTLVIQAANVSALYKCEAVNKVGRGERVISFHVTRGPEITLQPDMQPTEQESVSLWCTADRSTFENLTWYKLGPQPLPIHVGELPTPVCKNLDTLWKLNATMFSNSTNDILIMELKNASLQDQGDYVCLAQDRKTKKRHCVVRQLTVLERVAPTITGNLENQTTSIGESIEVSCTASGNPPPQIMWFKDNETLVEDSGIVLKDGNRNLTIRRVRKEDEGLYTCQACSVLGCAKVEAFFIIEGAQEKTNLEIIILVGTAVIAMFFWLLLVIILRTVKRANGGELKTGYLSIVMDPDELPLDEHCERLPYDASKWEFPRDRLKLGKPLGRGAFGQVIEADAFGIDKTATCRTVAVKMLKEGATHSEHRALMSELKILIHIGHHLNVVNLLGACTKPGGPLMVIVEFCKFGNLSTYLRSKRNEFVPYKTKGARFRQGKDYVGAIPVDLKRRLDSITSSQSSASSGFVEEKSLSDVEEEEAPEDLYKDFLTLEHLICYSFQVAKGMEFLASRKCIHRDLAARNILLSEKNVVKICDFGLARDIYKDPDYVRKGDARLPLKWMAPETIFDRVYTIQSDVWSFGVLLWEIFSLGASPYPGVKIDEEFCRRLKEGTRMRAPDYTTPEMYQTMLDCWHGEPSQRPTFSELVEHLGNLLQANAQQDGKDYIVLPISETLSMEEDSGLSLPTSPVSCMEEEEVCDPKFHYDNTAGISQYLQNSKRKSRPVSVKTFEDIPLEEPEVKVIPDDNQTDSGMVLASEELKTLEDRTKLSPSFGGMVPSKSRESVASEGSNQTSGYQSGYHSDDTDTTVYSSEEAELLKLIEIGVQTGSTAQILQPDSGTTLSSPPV

In data set [3] the test system is HT-29. In words: Induction of apoptosis in human HT-29 cells assessed as early apoptotic cells at 5 uM after 24 hrs by Annexin V-FITC/propidium iodide staining based flow cytometric analysis (reference value: 1.9 to 5.3%). In kind it is cell-based. The following applies: ht-29, 24 h.
Data set [4] has as its system HUVEC. In words: Induction of apoptosis in VEGF-stimulated HUVEC assessed as late apoptotic cells at 1 uM after 24 hrs by Annexin V-FITC/propidium iodide staining based flow cytometric analysis (reference value: 11.3%). In kind it is cell-based. Particulars: human. The gist of the method: (§1)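 HUVECs plated at 5×10^5 per well and treated 24 h with 1, 5, 10 or 20 μM. Detached and adherent cells were pooled, washed in ice-cold PBS and resuspended in fresh medium. 1×10^5 cells were stained with annexin-V-FITC in annexin-V buffer for 20 min in the dark, then PI (50 μg/mL) was added. Read-out by flow cytometry.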

Data set [5] deals with Vascular endothelial growth factor receptor 2 (Homo sapiens) (UniProt P35968). In words: Inhibition of VEGFR2 (unknown origin) at 10 uM using myelin basic protein as substrate in presence of [gamma-33P]-ATP by scintillation counting analysis relative to control. The gist of the method:
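Radiometric kinase panel run by a contract lab. Kinase (5–10 mU) in 25 mM Tris pH 7.5, 0.02 mM EGTA, 0.66 mg/mL myelin basic protein, magnesium acetate and [γ-33P]-ATP (about 500 cpm/pmol). Started with Mg-ATP mix, 40 min at room temperature, stopped with 3% phosphoric acid. Spotted on P30 filters, washed in 75 mM phosphoric acid and methanol, scintillation counted. Mean ± SD of three independent experiments.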

Data set [6] relates to HT-29. The data set can be described thus: Induction of apoptosis in human HT-29 cells assessed as necrotic cells at 5 uM after 48 hrs by Annexin V-FITC/propidium iodide staining based flow cytometric analysis (reference value: 1.3%). The format is cell-based. Particulars: ht-29, 48 h.
In data set [7] the test system is HUVEC. In words: Induction of apoptosis in VEGF-stimulated HUVEC assessed as early apoptotic cells at 10 uM after 24 hrs by Annexin V-FITC/propidium iodide staining based flow cytometric analysis (reference value: 7%). Particulars: human. The format is cell-based. The gist of the method:
as §1

A further data set has as its system Chorioallantoic membrane. The data set can be described thus: Antiangiogenic activity in Leghorn chicken fertilized egg chorioallantoic membrane assessed as impaired neovascularization with absence of vascular networks at 10 nM/egg measured after 48 hrs by CAM assay. In kind it is functional, tissue-based. Particulars: Gallus gallus. The method, boiled down:
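Fertile Leghorn eggs incubated at 37.8°C, 40% humidity; window opened on day 7; compound, sunitinib or 0.9% NaCl mixed with DMSO applied on filter paper onto CAM; 48 h incubation, methanol fixation, photography; nascent vessels counted.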

The subject of data set [8] is HT-29. In words: Induction of apoptosis in human HT-29 cells assessed as early apoptotic cells at 20 uM after 24 hrs by Annexin V-FITC/propidium iodide staining based flow cytometric analysis (reference value: 1.9%). In kind it is cell-based. The following applies: ht-29, 24 h.
The subject of data set [9] is HUVEC. In words: Inhibition of Akt/mTOR signalling in VEGF-induced HUVEC assessed as reduction in mTOR phosphorylation at Ser2448 residue at 1 to 20 uM pre-incubated for 1.5 hrs followed by VEGF stimulation and measured after 30 mins by Western blot analysis. In kind it is cell-based. The following applies: Homo sapiens. The gist of the method:
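HUVECs were starved overnight, pretreated 1.5 h with 1, 5, 10 or 20 μM, then stimulated with VEGF (50 ng/mL) for 30 min. Lysates were equalized by Bradford assay, about 20 μg protein was resolved on gradient SDS-PAGE and immunoblotted with phospho-specific antibodies. Detection by HRP secondary antibodies and ECL.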

Data set [10] deals with HUVEC. The data set can be described thus: Induction of apoptosis in VEGF-stimulated HUVEC assessed as early apoptotic cells at 20 uM after 24 hrs by Annexin V-FITC/propidium iodide staining based flow cytometric analysis (reference value: 7%). The format is cell-based. Particulars: human. The gist of the method: as §1
Data set [11] relates to HUVEC. In words: Induction of apoptosis in VEGF-stimulated HUVEC assessed as PARP cleavage at 1 to 20 uM by Western blot analysis. The format is cell-based. Particulars: human.
The test system of data set [12] is HT-29. The data set can be described thus: Antitumor activity against human HT-29 cells xenografted in mouse assessed as reduction in cell proliferation in tumor at 20 to 60 mg/kg, po administered every other day for 3 weeks and measured at 20 days post treatment by Ki-67 staining based assay. The format is functional, organism-based.
Data set [13] can be described thus: Induction of apoptosis in human HT-29 cells assessed as viable cells at 5 uM after 48 hrs by Annexin V-FITC/propidium iodide staining based flow cytometric analysis (reference value: 81.1%). The format is cell-based. Particulars: read-out: Activity.
In data set [14] the test system is HUVEC. In words: Antimigratory activity in HUVEC assessed as reduction in VEGF-induced cell migration at 2.5 uM measured after 12 hrs by wound healing assay relative to control. In kind it is functional. The following applies: Homo sapiens. The gist of the method:
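Confluent HUVECs starved 12 h in M200 with 2% FBS, scratched with pipette tip; fresh M200 with 25 ng/mL VEGF plus vehicle, 2.5 μM sunitinib or compound (1, 2.5 μM); wound imaged at 0, 6, 12 and 24 h by inverted microscopy.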

In data set [15] the test system is HT-29. The data set can be described thus: Induction of apoptosis in human HT-29 cells assessed as late apoptotic cells at 5 uM after 24 hrs by Annexin V-FITC/propidium iodide staining based flow cytometric analysis (reference value: 12.3 to 13.4%). Particulars: ht-29, 24 h. In kind it is cell-based.
The nature of data set [16]: Induction of apoptosis in VEGF-stimulated HUVEC assessed as viable cells at 5 uM after 24 hrs by Annexin V-FITC/propidium iodide staining based flow cytometric analysis (reference value: 69.6%). In kind it is cell-based. Particulars: human, read-out: Activity. The gist of the method:
as §1

The subject of data set [17] is HUVEC. The data set can be described thus: Antiangiogenic activity in HUVEC assessed as inhibition of VEGF-induced capillary like tube formation preincubated with VEGF for 20 mins followed by compound addition measured after 6 hrs by matrigel based tube formation assay. The format is functional, cell-based. Particulars: Homo sapiens. The method, boiled down: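 Matrigel (100 μL) set 1 h at 37°C; 2×10⁴ HUVECs in M200 with 10% FBS added per well plus 10 ng/mL VEGF; compound added after 20 min; incubated 6 h at 37°C, then capillary-like structures photographed.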

Data set [18] concerns HT-29. In words: Downregulation of VEGF expression in human HT-29 cells after 24 hrs by immunoblot analysis. In kind it is functional, cell-based.
The test system of data set [19] is HT-29. The data set can be described thus: Antiangiogenic activity in human HT-29 cells assessed as decrease in secreted MMP2 activity at 1 to 20 uM after 24 hrs by gelatin zymography. The format is functional, cell-based. The gist of the method: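 HT29 cells treated 1, 5, 10 or 20 μM for 24 h; supernatant run non-reducing on 10% SDS-PAGE with 2% gelatin; SDS removed with 2% Triton X-100, gel incubated 48 h at 37°C in Tris pH 7.5/NaCl/CaCl2 buffer, Coomassie stained; clear MMP-2 and MMP-9 bands quantified by densitometry.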

Molecules are shown by their SMILES. The source made the active and inactive calls. The rule behind the calls is not given here.

As to `COc1ccc(NC(=O)c2cccc(/C=C3\CC(=O)N(c4ccc(C)cc4)C3=O)c2)cc1`, the viability at 24 h, 20 µM in data set [1] was 78.9%. Also, the inhibition result (in data set [2]; with HUVEC [9]; in the data set with HT-29 [12]; with HT-29 [19]) was “Active” throughout. Besides, the Activity with HT-29 [3] is 1.2 to 5.4%; with HUVEC [4], 10.4%; in the data set on HT-29 [6], 1.1%; with HUVEC [7], 10.8%; in the data set on HT-29 [8], 1.7%; in the data set with HUVEC [10], 9.8%. Also, the Activity entry with HUVEC [11] was “Non-Toxic”; with HT-29 [15] it was 15.9 to 18.4%. Besides, the figures for the inhibition (in data set [5]; in the data set on HUVEC [17]; in the data set on HT-29 [18]) were 95.4%, “Dose-dependent effect” and “Dose-dependent effect”, respectively. Further, the result with Chorioallantoic membrane was Active. Besides, the viability at 48 h, 5 µM in data set [13] was 76.1%. Further, in the data set on HUVEC [14], the inhibition at 2.5 µM was found to be 50%. The viability at 24 h, 5 µM in [16] is 75.4%.

For the origin of these results see ChEMBL document CHEMBL4396917, “Synthesis and biological evaluation of novel benzylidene-succinimide derivatives as noncytotoxic antiangiogenic inhibitors with anticolorectal cancer activity in vivo” (Eur J Med Chem, 2019).
